Measured values taken from ChEMBL document CHEMBL4028836, “Optimization of M4 positive allosteric modulators (PAMs): The discovery of VU0476406, a non-human primate in vivo tool compound for translational pharmacology” (Bioorg Med Chem Lett, 2017).
Active and inactive are the calls of the source. The rule behind the calls is not given here.

How the values were obtained:
[1] = molecular target: T1, Muscarinic acetylcholine receptor M4 (Homo sapiens) (UniProt P08173); assay: Positive allosteric modulation of human M4 receptor expressed in CHO cells coexpressing Gqi5 assessed as increase in acetylcholine-induced calcium mobilization relative to acetylcholine; format: functional, cell-based
T1 sequence (whole entry): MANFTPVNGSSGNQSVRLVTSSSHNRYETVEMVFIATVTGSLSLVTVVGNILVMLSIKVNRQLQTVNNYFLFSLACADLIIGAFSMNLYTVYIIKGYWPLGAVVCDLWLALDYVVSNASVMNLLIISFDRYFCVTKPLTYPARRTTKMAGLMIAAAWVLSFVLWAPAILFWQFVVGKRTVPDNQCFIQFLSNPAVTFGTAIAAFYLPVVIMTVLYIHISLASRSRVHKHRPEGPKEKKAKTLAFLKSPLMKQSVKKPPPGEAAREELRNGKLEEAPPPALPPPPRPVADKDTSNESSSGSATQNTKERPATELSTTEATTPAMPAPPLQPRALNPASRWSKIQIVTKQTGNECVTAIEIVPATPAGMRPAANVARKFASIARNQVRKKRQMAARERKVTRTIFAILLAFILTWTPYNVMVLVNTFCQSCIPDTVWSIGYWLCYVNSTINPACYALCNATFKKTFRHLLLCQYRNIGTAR
Procedure, shortened: (§1)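 Calcium mobilization in CHO cells expressing hM4 with Gqi5. Compound added in presence of a fixed EC20 concentration of acetylcholine. Values are means of three independent experiments, each run in triplicate.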

[2] = molecular target: T2, Muscarinic acetylcholine receptor M4 (Homo sapiens, UniProt P08173); assay: Positive allosteric modulation of human M4 receptor expressed in CHO cells coexpressing Gqi5 assessed as increase in acetylcholine-induced calcium mobilization; format: functional, cell-based; procedure, shortened: as §1
T2 sequence (P08173 whole entry): T1 sequence (whole entry)

[3] = Unbound brain concentration in rat; format: ADME, tissue-based
Cytochrome P450 2D6 = Cytochrome P450 2D6 (Homo sapiens, UniProt P10635); assay: Inhibition of CYP2D6 (unknown origin); format: ADME
Sequence of Cytochrome P450 2D6 (P10635 whole entry): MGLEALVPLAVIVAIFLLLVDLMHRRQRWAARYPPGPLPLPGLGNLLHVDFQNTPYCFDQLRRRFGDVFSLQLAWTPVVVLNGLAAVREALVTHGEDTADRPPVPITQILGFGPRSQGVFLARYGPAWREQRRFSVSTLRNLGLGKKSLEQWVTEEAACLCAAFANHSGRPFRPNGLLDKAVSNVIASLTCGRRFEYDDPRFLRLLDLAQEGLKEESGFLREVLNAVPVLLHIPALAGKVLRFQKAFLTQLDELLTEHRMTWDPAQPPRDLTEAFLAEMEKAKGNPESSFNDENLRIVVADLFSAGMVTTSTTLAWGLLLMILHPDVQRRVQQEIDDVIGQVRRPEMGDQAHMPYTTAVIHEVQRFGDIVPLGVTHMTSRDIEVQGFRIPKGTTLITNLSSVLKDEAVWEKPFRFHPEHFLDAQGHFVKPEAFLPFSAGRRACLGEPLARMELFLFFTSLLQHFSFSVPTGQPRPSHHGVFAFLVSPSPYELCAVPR

MDR1 (P-gp) = assay: Efflux ratio of permeability in MDCK2-MDR1 cells; format: ADME, cell-based, Canis lupus familiaris; conditions: dog, MDCK-MDR1
[4] = Unbound plasma concentration in rat; format: ADME, cell-free
Cytochrome P450 2C9 = Cytochrome P450 2C9 (Homo sapiens, UniProt P11712); assay: Inhibition of CYP2C9 (unknown origin); format: ADME
Sequence of Cytochrome P450 2C9 (P11712 whole entry): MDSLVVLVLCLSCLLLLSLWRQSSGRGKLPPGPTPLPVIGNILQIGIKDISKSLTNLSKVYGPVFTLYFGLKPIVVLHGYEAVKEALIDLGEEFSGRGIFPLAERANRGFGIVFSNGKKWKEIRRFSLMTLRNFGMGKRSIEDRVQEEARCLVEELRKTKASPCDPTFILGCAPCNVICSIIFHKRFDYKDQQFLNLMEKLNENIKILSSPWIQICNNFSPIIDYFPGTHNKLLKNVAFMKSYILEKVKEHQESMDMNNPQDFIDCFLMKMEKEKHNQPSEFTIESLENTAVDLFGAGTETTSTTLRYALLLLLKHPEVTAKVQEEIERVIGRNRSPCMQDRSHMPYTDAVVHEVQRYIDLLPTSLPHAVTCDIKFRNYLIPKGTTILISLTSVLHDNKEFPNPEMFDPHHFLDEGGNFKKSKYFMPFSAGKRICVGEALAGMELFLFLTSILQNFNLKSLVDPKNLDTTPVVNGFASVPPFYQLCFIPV

[5] = Brain to plasma permeability coefficient, Kp of the compound in Sprague-Dawley rat at 0.1 to 0.2 mg/kg, iv measured at 0.25 hrs post dose; format: ADME, organism-based
Procedure, shortened: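 Sprague-Dawley rats were dosed IV at 0.1–0.2 mg/kg, with brain and plasma sampled at 0.25 hr. Brain:plasma Kp was calculated, with Kp,uu where unbound fractions were available.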

Cytochrome P450 1A2 = molecular target: T3, Cytochrome P450 1A2 (Homo sapiens, UniProt P05177); assay: Inhibition of CYP1A2 (unknown origin); format: ADME
T3 sequence (P05177 whole entry): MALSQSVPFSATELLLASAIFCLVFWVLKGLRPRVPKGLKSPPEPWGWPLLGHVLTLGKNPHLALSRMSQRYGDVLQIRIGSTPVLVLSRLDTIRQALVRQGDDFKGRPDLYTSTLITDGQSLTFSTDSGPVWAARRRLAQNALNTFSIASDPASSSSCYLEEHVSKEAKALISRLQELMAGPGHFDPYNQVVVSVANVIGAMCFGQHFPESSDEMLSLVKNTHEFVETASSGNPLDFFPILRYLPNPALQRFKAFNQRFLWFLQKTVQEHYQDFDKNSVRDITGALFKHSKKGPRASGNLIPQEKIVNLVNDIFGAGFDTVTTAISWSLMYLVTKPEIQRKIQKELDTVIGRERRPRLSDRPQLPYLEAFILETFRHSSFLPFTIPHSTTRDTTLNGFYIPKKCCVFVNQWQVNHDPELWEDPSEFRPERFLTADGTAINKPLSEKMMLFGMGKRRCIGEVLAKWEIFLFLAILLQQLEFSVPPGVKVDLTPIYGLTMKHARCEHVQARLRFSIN

Cytochrome P450 3A4 = Cytochrome P450 3A4 (Homo sapiens, UniProt P08684); assay: Inhibition of CYP3A4 (unknown origin); format: ADME
Sequence of Cytochrome P450 3A4 (P08684 whole entry): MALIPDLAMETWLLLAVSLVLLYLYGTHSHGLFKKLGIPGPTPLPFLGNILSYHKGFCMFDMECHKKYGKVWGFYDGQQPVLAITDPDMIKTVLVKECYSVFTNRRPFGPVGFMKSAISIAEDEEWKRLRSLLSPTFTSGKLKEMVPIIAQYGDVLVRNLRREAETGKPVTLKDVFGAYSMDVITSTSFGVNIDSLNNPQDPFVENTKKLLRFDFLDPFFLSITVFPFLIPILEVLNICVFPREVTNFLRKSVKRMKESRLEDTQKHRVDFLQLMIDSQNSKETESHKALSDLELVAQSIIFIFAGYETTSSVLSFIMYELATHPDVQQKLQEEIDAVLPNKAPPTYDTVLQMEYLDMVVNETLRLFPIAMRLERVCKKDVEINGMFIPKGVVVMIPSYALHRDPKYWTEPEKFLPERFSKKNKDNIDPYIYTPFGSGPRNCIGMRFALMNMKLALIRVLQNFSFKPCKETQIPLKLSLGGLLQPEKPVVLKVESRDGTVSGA

[6] = Unbound plasma concentration in human; format: ADME, cell-free
Rattus norvegicus [7] = assay: Elimination half-life in Sprague-Dawley rat at 0.1 to 1 mg/kg, iv; format: ADME, organism-based; conditions: in vivo
Rattus norvegicus [8] = species: Rattus norvegicus; assay: Activity at rat GABA-A receptor
Procedure, shortened: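 Rat GABAA receptor, benzodiazepine site, radioligand binding in a broad secondary pharmacology panel. IC50 taken from binding. Functional follow-up was run at 10 μM.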

[9] = molecular target: Muscarinic acetylcholine receptor M4 (Rattus norvegicus) (UniProt P08485); assay: Positive allosteric modulation of rat M4 receptor assessed as increase in acetylcholine-induced calcium mobilization relative to acetylcholine; format: functional
Sequence of Muscarinic acetylcholine receptor M4 (Rattus norvegicus) (P08485 whole entry): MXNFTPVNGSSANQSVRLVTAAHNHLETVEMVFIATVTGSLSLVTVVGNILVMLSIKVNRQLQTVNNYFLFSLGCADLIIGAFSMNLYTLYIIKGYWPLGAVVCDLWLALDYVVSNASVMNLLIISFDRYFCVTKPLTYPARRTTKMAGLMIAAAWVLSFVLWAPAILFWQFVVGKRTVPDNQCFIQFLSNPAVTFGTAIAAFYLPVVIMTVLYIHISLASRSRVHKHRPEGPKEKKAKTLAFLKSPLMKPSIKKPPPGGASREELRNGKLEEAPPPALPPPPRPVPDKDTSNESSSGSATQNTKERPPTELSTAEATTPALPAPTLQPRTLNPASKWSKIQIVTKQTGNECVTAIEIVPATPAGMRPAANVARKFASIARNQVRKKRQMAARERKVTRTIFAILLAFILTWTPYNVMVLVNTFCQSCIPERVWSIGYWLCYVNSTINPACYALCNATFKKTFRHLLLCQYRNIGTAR
Procedure, shortened: (§2)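 M4 PAM concentration-response curves measured by calcium mobilization at the stated species' receptor. Potency reported as EC50/pEC50 and efficacy as % of acetylcholine maximum.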

Macaca fascicularis [10] = species: Macaca fascicularis; assay: Positive allosteric modulation of cynomolgus monkey M4 receptor assessed as increase in acetylcholine-induced calcium mobilization relative to acetylcholine; procedure, shortened: as §2
Canis lupus familiaris [11] = species: Canis lupus familiaris; assay: Activity at dog M2 receptor
[12] = molecular target: T1, Muscarinic acetylcholine receptor M4 (Homo sapiens); assay: Displacement of [3H]NMS from human M4 receptor
Procedure, shortened: (§3)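 Competition binding of ACh against [3H]-N-methylscopolamine at M4 of each species. Combined with ACh concentration-response fold-shift Ca2+ mobilization data to fit operational model parameters (KB, α, β). n=3–4, each in duplicate.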

Canis lupus familiaris [13] = species: Canis lupus familiaris; assay: Positive allosteric modulation of dog M4 receptor assessed as increase in acetylcholine-induced calcium mobilization relative to acetylcholine; procedure, shortened: as §2
[14] = molecular target: Muscarinic acetylcholine receptor M4 (Rattus norvegicus) (UniProt P08485); assay: Displacement of [3H]NMS from rat M4 receptor; procedure, shortened: as §3
Macaca fascicularis [15] = species: Macaca fascicularis; assay: Activity at cynomolgus monkey M2 receptor
Macaca fascicularis [16] = species: Macaca fascicularis; assay: Displacement of [3H]NMS from cynomolgus monkey M4 receptor; procedure, shortened: as §3
Rattus norvegicus [17] = assay: Volume of distribution at steady state […] in Sprague-Dawley rat at 0.1 to 1 mg/kg, iv; format: ADME, organism-based; conditions: in vivo
Procedure, shortened: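 IV pharmacokinetics in Sprague-Dawley rats at 0.1–1.0 mg/kg. CLp, elimination t½ and Vss derived.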

Question: With `COc1ncc(-c2ccc(CNC(=O)c3sc4nnc(C)c(C)c4c3N)cc2)cn1` as the compound, how does the %max [1] read?
Answer: 91%

Question: And the EC50 ([2]; read-out: EC50)?
Answer: 0.084 µM

Question: Which fraction unbound [3] does the source give for `Cc1nnc2sc(C(=O)NCc3ccc(-c4ccncc4)cc3)c(N)c2c1C` here?
Answer: 0.042

Question: And the IC50 (Cytochrome P450 2D6)?
Answer: 1.3 µM

Question: And the efflux ratio (MDR1 (P-gp))?
Answer: 1.1

Question: What about the fraction unbound [4] of the same compound?
Answer: 0.037

Question: And the IC50 (Cytochrome P450 2C9)?
Answer: 2.3 µM

Question: What about the Kp [5] of the same compound?
Answer: 0.94

Question: And the IC50 (Cytochrome P450 1A2)?
Answer: 9.7 µM

Question: What about the %max [1] of the same compound?
Answer: 83%

Question: What about the IC50 (Cytochrome P450 3A4) of the same compound?
Answer: 0.34 µM

Question: And the EC50 ([2]; read-out: EC50)?
Answer: 0.036 µM

Question: And the fraction unbound [6]?
Answer: 0.013

Question: And the “beta t1/2” value (Rattus norvegicus [7])?
Answer: 1.5 h

Question: What does the source list for `Cc1nnc2sc(C(=O)NCc3ccc(-c4cccnc4F)cc3)c(N)c2c1C`?
Answer: Activity (Rattus norvegicus [8]): inactive; %max [9]: 72%; %max (Macaca fascicularis [10]): 64%; Activity (Canis lupus familiaris [11]): inactive; Kb [12]: 2.8 µM; %max (Canis lupus familiaris [13]): 49%; Kb [14]: 0.37 µM; %max [1]: 74%; Activity (Macaca fascicularis [15]): inactive; Kb (Macaca fascicularis [16]): 2.1 µM

Question: Which %max [1] does the source give for `Cc1nnc2sc(C(=O)NCc3ccc(-c4cncc(F)c4)cc3)c(N)c2c1C` here?
Answer: 78%

Question: And the EC50 ([2]; read-out: EC50)?
Answer: 0.144 µM

Question: Which %max [1] does the source give for `Cc1nnc2sc(C(=O)NCc3ccc(-c4cccnc4)cc3)c(N)c2c1C` here?
Answer: 63%

Question: What about the EC50 ([2]; read-out: EC50) of the same compound?
Answer: 0.103 µM

Question: Which results are given for `Cc1nnc2sc(C(=O)NCc3cccc(Br)c3)c(N)c2c1C`?
Answer: %max [1]: 84%; EC50 ([2]; read-out: EC50): 0.185 µM; EC50 ([2]; read-out: pEC50 (converted)): 0.17 µM

Question: Which IC50 (Cytochrome P450 2D6) does the source give for `Cc1nnc2sc(C(=O)NCc3ccc(-c4ccnc(F)c4)cc3)c(N)c2c1C` here?
Answer: > 30 µM

Question: What about the Vdss (Rattus norvegicus [17]) of the same compound?
Answer: 0.5 L/kg

Question: And the fraction unbound [4]?
Answer: 0.002

Question: What about the IC50 (Cytochrome P450 2C9) of the same compound?
Answer: 25 µM

Question: And the Kp [5]?
Answer: 0.21

Question: And the IC50 (Cytochrome P450 1A2)?
Answer: 2.5 µM

Question: And the %max [1]?
Answer: 92%

Question: And the IC50 (Cytochrome P450 3A4)?
Answer: 24 µM

Question: And the EC50 ([2]; read-out: EC50)?
Answer: 0.058 µM

Question: What about the fraction unbound [6] of the same compound?
Answer: 0.029

Question: And the “beta t1/2” value (Rattus norvegicus [7])?
Answer: 1.7 h

Question: For `Cc1cc(-c2ccc(CNC(=O)c3sc4nnc(C)c(C)c4c3N)cc2)cnc1F`, which %max [1] is on record?
Answer: 68%

Question: What about the EC50 ([2]; read-out: EC50) of the same compound?
Answer: 0.994 µM

Question: Which %max [1] does the source give for `Cc1nnc2sc(C(=O)NCc3ccc(-c4ccncc4F)cc3)c(N)c2c1C` here?
Answer: 86%

Question: And the EC50 ([2]; read-out: EC50)?
Answer: 1.72 µM

Question: What about the EC50 ([2]; read-out: pEC50 (converted)) of the same compound?
Answer: 1.55 µM

Question: Which %max [1] does the source give for `Cc1ncc(-c2ccc(CNC(=O)c3sc4nnc(C)c(C)c4c3N)cc2)cn1` here?
Answer: 65%

Question: What about the EC50 ([2]; read-out: EC50) of the same compound?
Answer: 0.23 µM

Question: What about the EC50 ([2]; read-out: pEC50 (converted)) of the same compound?
Answer: 0.214 µM

Question: Which IC50 (Cytochrome P450 2D6) does the source give for `Cc1nnc2sc(C(=O)NCc3ccc(-c4ccc(F)nc4)cc3)c(N)c2c1C` here?
Answer: > 30 µM

Question: And the Vdss (Rattus norvegicus [17])?
Answer: 0.6 L/kg

Question: What about the fraction unbound [4] of the same compound?
Answer: 0.004

Question: What about the IC50 (Cytochrome P450 2C9) of the same compound?
Answer: 26 µM

Question: And the Kp [5]?
Answer: 0.13

Question: And the IC50 (Cytochrome P450 1A2)?
Answer: 0.79 µM

Question: And the %max [1]?
Answer: 79%

Question: And the IC50 (Cytochrome P450 3A4)?
Answer: 25 µM

Question: And the EC50 ([2]; read-out: EC50)?
Answer: 0.064 µM

Question: What about the fraction unbound [6] of the same compound?
Answer: 0.023

Question: And the “beta t1/2” value (Rattus norvegicus [7])?
Answer: 0.48 h
